For 37 compounds, inhibition, IC50 and EC50 results are on record in ChEMBL document CHEMBL4480390, “Cink4T, a quinazolinone-based dual inhibitor of Cdk4 and tubulin polymerization, identified via ligand-based virtual screening, for efficient anticancer therapy” (Eur J Med Chem, 2019).

SMILES strings stand for the structures. Calls of active or inactive are those of the source. The rule behind the calls is not given here.

The target of experiment [1] is Cyclin-dependent kinase 4/cyclin D1 (Homo sapiens) (UniProt P11802+P24385). In words: Inhibition of recombinant human N-terminal GST-tagged CDK4 (S4 to E303 residues)/Cyclin D1 (Q4 to I295 residues) expressed in sf9 cells at 10 uM using RBCTF as substrate measured after 1 hr by ADP-glo luminescence assay relative to control.
Experiment [2] deals with CDK9/cyclin T1 (Homo sapiens) (UniProt O60563+P50750). In words: Inhibition of N-terminal GST-HIS6 fusion protein tagged human full length CDK9 (M1 to F372 residues)/N-terminal HIS6-fused human Cyclin-T1 (M1 to K726 residues) expressed in Sf9 cells at 10 uM using RBCTF as substrate measured after 1 hr by ADP-glo luminescence assay relative to control. Put shortly:
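ADP-Glo kinase assay with 200 ng Cdk-cyclin enzyme, ATP (125 µM in 2.5x mix) and 25 µg substrate (RBCTF or RBER-CHKtide, per Cdk). Buffer: Tris, MgCl2, BSA, DTT, MnCl2 cofactor, DMSO. Reaction 1 h at 21°C; ADP-Glo 40 min, then detection reagent 40 min. Luminescence read. IC50 by 4-parameter fit; three independent experiments.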
A general note: ADP-Glo turns the ADP formed in a reaction into a luminescent signal.

For the next experiment, the target named is CDK2/Cyclin A2 (Homo sapiens, UniProt P24941). Description: Inhibition of human full length N-terminal GST-fused CDK2 (M1 to L298 residues)/human full length Cyclin-A2 (M1 to L432 residues) expressed in Sf9 cells using histone H1 as substrate measured after 1 hr by ADP-glo luminescence assay.
In a further experiment the target is Tubulin (Sus scrofa) (UniProt P02554+P02550). Description: Inhibition of porcine tubulin polymerization at 5 uM incubated for 1 min by fluorescence based assay. The class given is protein assay. The procedure, abridged:
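Compounds added from 10x stocks in duplicate and warmed at 37°C ≤1 min. Ice-cold tubulin pre-mix then added. Fluorescent reporter read at ex 360/em 460 nm for 60 min. Paclitaxel served as enhancer control, CaCl2 as inhibitor control.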

A further experiment concerns A549. Description: cells. The conditions noted are these: Homo sapiens, A549, 72 h.
The subject of the next experiment is Calu-1. In words: cells. To be noted: Homo sapiens, Calu-1, 72 h.
In the next experiment the test system is MDA-MB-468. In words: cells. The conditions noted are these: Homo sapiens, MDA-MB-468, 72 h.
The subject of another experiment is T47D. In words: cells. To be noted: Homo sapiens, 72 h.

The inhibition is the change of the read-out against control, counted positive when it falls. As usually defined, the IC50 is the concentration that inhibits the measured activity by half. Low values mean greater potency, high ones weaker potency. The EC50 is the concentration giving half of the maximal effect.

Sequence of Tubulin (Sus scrofa) (P02550 whole entry, looked up): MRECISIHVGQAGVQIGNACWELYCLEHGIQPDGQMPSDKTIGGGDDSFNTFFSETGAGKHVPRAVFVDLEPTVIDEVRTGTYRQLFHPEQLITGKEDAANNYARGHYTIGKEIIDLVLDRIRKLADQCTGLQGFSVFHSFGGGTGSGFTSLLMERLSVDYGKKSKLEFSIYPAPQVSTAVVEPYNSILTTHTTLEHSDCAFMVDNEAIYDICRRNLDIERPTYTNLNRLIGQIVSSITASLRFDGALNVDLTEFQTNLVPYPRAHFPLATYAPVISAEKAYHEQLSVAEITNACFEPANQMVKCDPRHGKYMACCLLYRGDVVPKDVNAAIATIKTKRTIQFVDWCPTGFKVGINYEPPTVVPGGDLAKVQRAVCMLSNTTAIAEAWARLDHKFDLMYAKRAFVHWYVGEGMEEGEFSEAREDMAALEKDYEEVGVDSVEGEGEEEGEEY
Sequence of Tubulin (Sus scrofa) (P02554 whole entry, looked up): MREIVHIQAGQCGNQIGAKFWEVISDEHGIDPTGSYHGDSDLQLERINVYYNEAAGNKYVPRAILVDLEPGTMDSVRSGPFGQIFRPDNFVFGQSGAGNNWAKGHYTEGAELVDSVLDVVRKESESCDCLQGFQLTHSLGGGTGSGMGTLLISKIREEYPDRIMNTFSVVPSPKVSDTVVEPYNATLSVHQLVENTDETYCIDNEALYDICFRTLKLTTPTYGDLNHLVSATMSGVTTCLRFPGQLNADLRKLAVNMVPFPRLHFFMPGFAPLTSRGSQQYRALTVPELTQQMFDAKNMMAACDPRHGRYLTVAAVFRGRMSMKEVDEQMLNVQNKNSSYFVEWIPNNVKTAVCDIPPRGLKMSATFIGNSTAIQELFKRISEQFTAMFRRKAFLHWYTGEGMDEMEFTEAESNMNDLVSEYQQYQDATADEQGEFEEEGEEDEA

On to `COc1cc(-c2nc3ccccc3c(=O)[nH]2)ccc1OCC(=O)Nc1ccc(F)cc1`, for which the inhibition in experiment [1] amounted to 7%.

For `Cc1ccc(NC(=O)COc2ccc(-c3nc4ccccc4c(=O)[nH]3)cc2)cc1`, the inhibition in experiment [1] worked out at 5%.

On to `COc1cccc(NC(=O)COc2cc(-c3nc4ccccc4c(=O)[nH]3)ccc2OC)c1`, for which the inhibition in experiment [1] was 5%.

On to `O=C(COc1ccc(-c2nc3ccccc3c(=O)[nH]2)cc1)Nc1ccccc1`, for which the inhibition in experiment [1] was determined as 45%.

Consider `O=c1[nH]c(-c2cccc(O)c2)nc2ccccc12`, for which the inhibition in experiment [1] is -6%.

On to `COc1ccc(NC(=O)COc2cc(-c3nc4ccccc4c(=O)[nH]3)ccc2OC)cc1`, for which the inhibition in experiment [1] was found to be 14%.

Turning to `COc1ccc(-c2nc3ccccc3c(=O)[nH]2)cc1OCC(=O)Nc1ccccc1`, the inhibition in experiment [1] worked out at 20%.

For the compound `COc1ccccc1NC(=O)COc1cc(-c2nc3ccccc3c(=O)[nH]2)ccc1OC`, the inhibition in experiment [1] is 21%.

As to `COc1ccc(-c2nc3ccccc3c(=O)[nH]2)cc1OCc1ccc(F)cc1F`, in experiment [1], the inhibition turned out to be 45%.

Regarding `O=c1[nH]c(-c2ccc(OCc3ccc(F)cc3F)cc2)nc2ccccc12`, the inhibition in experiment [1] worked out at 30%.

`CCOc1ccc(NC(=O)COc2ccc(-c3nc4ccccc4c(=O)[nH]3)cc2OC)cc1`: the inhibition in experiment [1] was determined as 0%.

As to `COc1ccc(-c2nc3ccccc3c(=O)[nH]2)cc1OCC(=O)Nc1ccc([N+](=O)[O-])cc1`, in experiment [1], the inhibition came out at 1%.

For the compound `O=c1[nH]c(-c2ccc(Oc3ccc(F)cc3)cc2)nc2ccccc12`, the inhibition in experiment [1] was 30%.

Take `O=C(COc1ccc(-c2nc3ccccc3c(=O)[nH]2)cc1)Nc1cccc2ccccc12`: in experiment [1], the inhibition stood at 5%.

Regarding `CS(=O)(=O)Oc1ccc(-c2nc3ccccc3c(=O)[nH]2)cc1`, the inhibition in experiment [1] came to 42%.

Consider `COc1cc(-c2nc3ccccc3c(=O)[nH]2)ccc1Oc1ccc(Cl)cc1Cl`, for which the inhibition in experiment [1] came out at 55%.

On to `COc1cc(-c2nc3ccccc3c(=O)[nH]2)ccc1OCc1ccc(F)cc1F`, for which the inhibition in experiment [1] was 36%.

Consider `COc1ccc(-c2nc3ccccc3c(=O)[nH]2)cc1O`, for which the inhibition in experiment [1] is 0%.

Regarding `O=C(COc1ccc(-c2nc3ccccc3c(=O)[nH]2)cc1)Nc1ccc2ccccc2c1`, in experiment [1], the inhibition was found to be 0%.

`COc1cc(-c2nc3ccccc3c(=O)[nH]2)ccc1O`: the inhibition in experiment [1] amounted to 39%.

Regarding `Oc1nc(-c2cccnc2)nc2ccccc12`, the inhibition in experiment [1] was 36%.

As to `CC(=O)c1c(C)c2cnc(Nc3ccc(N4CCNCC4)cn3)nc2n(C2CCCC2)c1=O`, the inhibition in experiment [1] is 95%; in experiment [2] it was -4%.

For `O=C(COc1ccc(-c2nc3ccccc3c(=O)[nH]2)cc1)NC1CCCCC1`, in experiment [1], the inhibition was determined as 20%.

For `COc1ccc(NC(=O)COc2ccc(-c3nc4ccccc4c(=O)[nH]3)cc2OC)cc1`, the inhibition in experiment [1] turned out to be 41%.

As to `O=C(COc1ccc(-c2nc3ccccc3c(=O)[nH]2)cc1O)Nc1ccc(Cl)cc1`, the inhibition in experiment [1] is 0%.

Take `O=c1[nH]c(-c2ccc(Br)cc2)nc2ccccc12`: the inhibition in experiment [1] was 31%.

For the compound `COc1cccc(NC(=O)COc2ccc(-c3nc4ccccc4c(=O)[nH]3)cc2OC)c1`, the inhibition in experiment [1] was 16%.

Turning to `COc1ccc(-c2nc3ccccc3c(=O)[nH]2)cc1Oc1ccc(F)cc1`, the inhibition in experiment [1] amounted to 46%.

For `O=C(COc1ccc(-c2nc3ccccc3c(=O)[nH]2)cc1)Nc1ccc([N+](=O)[O-])cc1`, the inhibition in experiment [1] worked out at 26%.

With `COc1ccc(-c2nc3ccccc3c(=O)[nH]2)cc1OCC(=O)Nc1ccccc1Cl`, the inhibition in experiment [1] was 41%.

For `CCCCNC(=O)COc1ccc(-c2nc3ccccc3c(=O)[nH]2)cc1OC`, the inhibition in experiment [1] worked out at 48%.

Regarding `C#CCOc1ccc(-c2nc3ccccc3c(=O)[nH]2)cc1OC`, the inhibition in experiment [1] was found to be 38%.

On to `O=c1[nH]c(-c2ccc(O)cc2)nc2ccccc12`, for which, in experiment [1], the inhibition is 30%.

Consider `COc1ccc(-c2nc3ccccc3c(=O)[nH]2)cc1OCC(=O)Nc1ccccc1C`, for which the inhibition in experiment [1] is -5%.

Take `COc1cc(-c2nc3ccccc3c(=O)[nH]2)ccc1OS(C)(=O)=O`: the values for the inhibition in experiment [1] and in experiment [2] were 78% and -5%, respectively. Also, at CDK2/Cyclin A2, the IC50 was over 100 µM. The inhibition entry on Tubulin (Sus scrofa) is “Active”. The EC50 in the experiment with A549 is 7 µM; in the experiment with Calu-1 it was 9 µM; in the experiment on MDA-MB-468, over 50 µM; in the experiment on T47D, 8 µM.

With `O=c1[nH]c(-c2ccc([N+](=O)[O-])cc2)nc2ccccc12`, the inhibition in experiment [1] came out at 0%.

`CCOc1ccc(NC(=O)COc2cc(-c3nc4ccccc4c(=O)[nH]3)ccc2OC)cc1`: the inhibition in experiment [1] worked out at 3%.
